Screens: PubChem, several laboratories
STAT3 activator = increases IL-6 driven STAT3 reporter signal | activation (% of control), % at 5.6 µM | U3A cells, IL-6 STAT3-luciferase reporter, luminescence; 100% = signal with IL-6 EC80 alone | 0.91% of 190,000 active;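 active = activation above the screen-wide mean of compound activation plus 3 SD, cut at about 130% in these data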;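 also: 0% = background luminescence of wells with medium and substrate only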
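Material: STAT3-luciferase reporter U3A cells. Controls: IL-6-treated wells, 100% activation. Read-out: % activation versus median of IL-6-stimulated wells. Probe or stimulus: IL-6 stimulus at 33 ng/mL final. Timing: compound 1 h, then IL-6 6 h at 37 °C. Signal: reporter luminescence signal.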
NF-kB neuron act = raises NF-kB expression in human neuronal cells; NF-kB reporter expression; stronger effect = higher value; fold change at 12.5 µM; 1.6% of 190,000 active; AID 1239; in the data active = fold change above about 3.3
STAT1 act = increases IFN-gamma driven STAT1 reporter signal; NIH 3T3 STAT1-luciferase reporter, luminescence; 100% = IFN-gamma alone, no compound; 2.6% of 200,000 active; activation (% of control), % at 5.5 µM;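 active = activation above the screen-wide mean activation plus 3 SD, cut at about 130% in these data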;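 also: raw ratio to IFN-gamma control signal so 100% means no change and 0% no light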
APP 5'UTR act = APP 5'UTR luciferase reporter activation; SH-SY5Y APP 5'UTR luciferase reporter, luminescence; zero percent = DMSO vehicle wells; activation, % at 2 µM; 1% of 190,000 active;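 active = activation above a set limit, based on mean plus 3 SD of controls, cut at about 140% in these data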
STAT3 inh-1 = reduces IL-6 driven STAT3 reporter signal; AID 862; U3A cells, IL-6 STAT3-luciferase reporter, luminescence; host cell line lacks STAT1; 0.89% of 190,000 active; inhibition, % at 5.5 µM;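 active = inhibition above the mean inhibition across all screened compounds plus 3 SD, cut at about 44% in these data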;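 also: 0% = DMSO only wells and 100% = 100 µM nifuroxazide control wells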
STAT1 inh = reduces IFN-gamma driven STAT1 reporter signal; NIH 3T3 STAT1-luciferase reporter, luminescence; 0.35% of 200,000 active; inhibition, % at 5.5 µM; AID 920;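 active = inhibition above a set limit, the mean inhibition across all tested compounds plus 3 SD, cut at about 34% in these data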;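 also: 0% = IFN-gamma with DMSO and 100% = IFN-gamma with 300 µM nifuroxazide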
STAT3 inh-2 = STAT3 inhibition, confirmation assay; 45% of 1,200 active; U3A cells, IL-6 STAT3 luciferase reporter, luminescence; cell line lacks STAT1; inhibition, % at 5.7 µM; shares compounds with STAT3 inh-1;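 active = inhibition above the hit cutoff computed for the primary STAT3 screen, cut at about 44% in these data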;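 also: 0% = IL-6 plus DMSO and 100% = IL-6 plus nifuroxazide control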
NFkB inh 2 = NF-kappaB inhibition in STAT3 inhibitor counter-screen | shares compounds with STAT3 inh-1 | HEK293T NF-kB luciferase reporter, TNF-alpha induced | inhibition, % at 5.7 µM | 36% of 1,200 active | AID 1308;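 active = inhibition above the mean of solvent-only control wells plus 3 SD, cutoff set per campaign, cut at about 13% in these data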;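 also: 0% = TNF-alpha with DMSO and 100% = TNF-alpha with MG high control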
STAT1 inh STAT3c = inhibits STAT1, counter-screen to STAT3 inhibitors; shares compounds with STAT3 inh-1; NIH 3T3 STAT1-luciferase reporter, IFN-gamma induced, luminescence; inhibition, % at 5.7 µM; 27% of 1,200 active;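 active = inhibition above the mean plus 3 SD of solvent-only control wells, limit set per screening run, cut at about 16% in these data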;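 also: 0% = DMSO with IFN-gamma and 100% = nifuroxazide control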
Starred values were filed as active, the others as inactive; nt = no result given. In the library only some 5.1% were active in any assay of this set; here they are far more common.

SMILES | STAT3 activator | NF-kB neuron act | STAT1 act | APP 5'UTR act | STAT3 inh-1 | STAT1 inh | others
O=C1c2ccc(Br)cc2C(=O)N1c1ccc(Cc2ccncc2)cc1 | 50.2 | 1.08 | 76.2 | -15.7 | 59.3* | 25.8 | STAT3 inh-2=58.7*;NFkB inh 2=5.2;STAT1 inh STAT3c=11.9
COc1cccc(-n2c(C)nc3c(cnn3-c3ccc(Cl)cc3)c2=O)c1 | 56.5 | 1.02 | 89.1 | 11.9 | 54.7* | 11.7 | STAT3 inh-2=40.7;NFkB inh 2=6.5;STAT1 inh STAT3c=16.2*
COc1ccc(-c2cc3nc(C)cc(N)n3n2)cc1 | 42.0 | 4.14* | 77.9 | 147.4* | 69.1* | 24.2 | STAT3 inh-2=25.4;NFkB inh 2=9.9;STAT1 inh STAT3c=-38.2
CN1c2ccsc2/C(=N/Nc2ccc(F)cc2)CS1(=O)=O | 125.9 | 1.09 | 111.3 | 46.8 | -30.7 | -12.3
O=C(Nc1nccs1)c1ccc(S(=O)(=O)NCC2CCCCC2)cc1 | 44.8 | 1.05 | 95.1 | -7.3 | 71.4* | 5.4 | STAT3 inh-2=54.9*;NFkB inh 2=10.9;STAT1 inh STAT3c=3.4
COc1cc([N+](=O)[O-])cc2cc(C(=O)N3CCCC3)c(=O)oc12 | 97.3 | 1.48 | 97.5 | 15.4 | 4.8 | 1.6
O=C(c1ccccc1)N1CCC(c2nc(-c3ccc(S(=O)(=O)NCC4CCCO4)cc3)no2)CC1 (stereo unspecified) | 42.1 | 0.98 | 89.5 | nt | 69.4* | 18.9 | STAT3 inh-2=40.7;NFkB inh 2=22.0*;STAT1 inh STAT3c=27.4*
CCCCn1c(N(CCOC(C)=O)C(C)=O)nc2ccccc21 | 100.5 | 1.3 | 91.5 | -0.7 | 3.5 | 9.3
COc1ccc(CCNC(=O)COc2ccc(C)nc2[N+](=O)[O-])cc1 | 89.7 | 1.29 | 100.7 | 11.0 | 12.7 | -0.7
CCc1ccccc1N(C(C)=O)c1nc(CN=C=S)cs1 | 102.3 | 1.53 | 87.6 | 7.2 | -1.5 | 12.0
COc1ccc(CCNC(=O)COC(=O)CCC(=O)c2ccc(F)cc2)cc1 | 99.2 | 1.16 | 91.0 | -5.3 | 8.7 | 8.5
Cc1ccoc1C(=O)Nc1ccc(CC(=O)O)cc1 | 51.8 | 0.58 | 75.2 | -78.9 | 57.4* | 27.1 | STAT3 inh-2=50.9*;NFkB inh 2=27.1*;STAT1 inh STAT3c=13.7
COc1cc(/C=C2/NC(=O)N(Cc3ccccc3F)C2=O)cc(OC)c1O | 98.9 | 0.8 | 108.8 | -0.6 | 5.6 | -11.5
Cc1ccc(S(=O)(=O)n2nc(C)cc2C)cc1 | 94.1 | 1.28 | 101.3 | -10.5 | 7.2 | -1.4
CC(=O)c1cccc(CN2CCCC(CCC(=O)NCc3ccccc3F)C2)c1 (stereo unspecified) | 101.3 | 1.23 | 92.9 | 1.4 | 2.9 | 6.2
COC(=O)c1c(NC(=O)CN2CCN(c3ccccc3OC)CC2)c2c(C)cccc2n1C | 93.1 | 0.95 | 96.6 | -0.2 | 10.4 | 3.7
COC(=O)c1sc(N)c(C(=O)OC)c1COC(=O)CCNS(=O)(=O)c1ccc(C)cc1 | 102.1 | 0.82 | 97.6 | -22.2 | -1.2 | 2.0
Clc1ccc2ncc(-c3nnnn3-c3ccccc3)c(-c3ccccc3)c2c1 | 54.5 | 0.62 | 95.1 | 10.6 | 60.6* | 5.5 | STAT3 inh-2=43.9*;NFkB inh 2=10.6;STAT1 inh STAT3c=2.2
CC(C)Cn1c(N)c(C(=O)COC(=O)CC23CC4CC(CC(C4)C2)C3)c(=O)n(C)c1=O | 41.3 | 0.64 | 78.9 | -9.9 | 69.9* | 23.0 | STAT3 inh-2=72.6*;NFkB inh 2=23.7*;STAT1 inh STAT3c=24.0*
c1csc(-c2csc3ncnc(NCCCN4CCOCC4)c23)c1 | 64.9 | 0.92 | 86.4 | -12.6 | 46.3* | 14.8 | STAT3 inh-2=31.0;NFkB inh 2=8.2;STAT1 inh STAT3c=15.4
O=C(Nc1ccc(F)cc1)C(Sc1nc2ccccc2[nH]1)c1ccccc1 (stereo unspecified) | 101.6 | 1.31 | 93.0 | 13.1 | 0.7 | 7.8
Cc1nn2cc(-c3ccccc3)nc2s1 | 57.9 | 5.4* | 144.2* | 113.9 | 52.2* | -48.6 | STAT3 inh-2=11.9;NFkB inh 2=-32.1;STAT1 inh STAT3c=-97.8
CCOc1ccc(C(=O)Nc2cc(C)ccn2)cc1 | 24.1 | 3.69* | 30.2 | 186.0* | 93.2* | 74.8*
Cc1ccsc1/C=N/Nc1nc(=O)[nH]nc1C | 58.5 | 2.12 | 70.9 | 56.6 | 52.9* | 30.4 | STAT3 inh-2=18.0;NFkB inh 2=-10.2;STAT1 inh STAT3c=-8.3
O=C(COc1cccnc1[N+](=O)[O-])NCCc1ccccc1 | 90.8 | 1.05 | 103.6 | 9.5 | 12.8 | -5.0
SMILES | STAT3 activator | NF-kB neuron act | STAT1 act | APP 5'UTR act | STAT3 inh-1 | STAT1 inh | others
N#Cc1cc([N+](=O)[O-])cnc1N(CCO)CCO | 95.8 | 0.97 | 101.5 | 5.0 | 2.9 | 0.8
CCCCOc1ncnc2c1[nH]c1ccccc12 | 58.9 | 1.01 | 79.9 | 11.1 | 50.1* | 21.7 | STAT3 inh-2=36.4;NFkB inh 2=19.1*;STAT1 inh STAT3c=25.0*
COC(=O)c1ccc(-c2ncc[nH]2)cc1 | 91.2 | 1.35 | 102.6 | 19.6 | 16.1 | -5.0
CNc1ccccc1C(C)(C)c1cc(-c2cccc(Br)c2)no1 | 95.8 | 0.62 | 71.8 | -11.2 | 9.1 | 29.8
Cc1ccc(-n2ncc3c(=O)n(-c4ccc(C)c(C)c4)c(C)nc32)cc1 | 91.6 | 1.15 | 104.9 | -7.0 | 16.1 | -3.9
CCOC(=O)C1CCN(C(c2cccnc2)c2c(NC(=O)c3ccco3)sc(C)c2C)CC1 (stereo unspecified) | 57.5 | 0.92 | 94.2 | 9.3 | 50.0* | 6.3 | STAT3 inh-2=63.5*;NFkB inh 2=14.3*;STAT1 inh STAT3c=-2.2
CCS(=O)(=O)c1ccc(N=Nc2ccc(O)c3ncccc23)c(OC)c1 | 55.9 | 0.8 | 103.7 | -62.8 | 55.4* | -2.2 | STAT3 inh-2=16.5;NFkB inh 2=-4.6;STAT1 inh STAT3c=-18.1
CCOC(=O)c1cccc(NC(=O)CSc2nc3cccnc3n2C)c1 | 55.2 | 0.58 | 87.3 | -0.7 | 58.6* | 14.0 | STAT3 inh-2=43.1;NFkB inh 2=2.7;STAT1 inh STAT3c=7.4
COc1nc(-c2ccc(Cl)cc2)ccc1-c1noc(-c2ccco2)n1 | 98.1 | 1.28 | 101.9 | 0.9 | 3.4 | -3.5
COc1ccc(-c2nc3ccccc3[nH]2)cc1 | 49.8 | 4.98* | 86.4 | 184.7* | 59.7* | 14.8 | STAT3 inh-2=37.3;NFkB inh 2=1.7;STAT1 inh STAT3c=-45.3
Cc1cc(C)n(CCNc2nc3nonc3nc2N2CCCCC2)n1 | 99.4 | nt | 98.1 | -4.5 | 5.7 | 0.3
Cc1ccn2cc(C(=O)Nc3ccc4c(c3)OCCO4)nc2c1 | 64.7 | 3.04 | 149.9* | 142.9* | 44.5* | -54.5 | STAT3 inh-2=5.5;NFkB inh 2=-21.0;STAT1 inh STAT3c=-83.1
Cc1ccnc(N2C(=O)c3ccccc3C2O)c1 (stereo unspecified) | 82.1 | 2.62 | 123.1 | 152.7* | 26.7 | -25.5
O=C(NC(Cc1c[nH]c2ccccc12)C(=O)OCC(=O)c1cccc2ccccc12)c1cccs1 (stereo unspecified) | 107.2 | 0.86 | 95.4 | -2.3 | -10.1 | 5.0
Cc1ccc(Cl)cc1N1CCN(C(=O)CSc2nnc3n2C(C)(C)Cc2ccccc2-3)CC1 | 35.6 | 0.39 | 80.2 | -6.8 | 81.2* | 21.4 | STAT3 inh-2=72.3*;NFkB inh 2=15.4*;STAT1 inh STAT3c=16.9*
COc1cc(N/N=C/c2ccccc2O)ncn1 | 82.9 | 2.84 | 108.4 | -40.9 | 18.6 | -9.4
O=C(Nc1ccc(N2CCOCC2)nc1)c1ccc(C(F)(F)F)cc1 | 50.7 | 0.95 | 102.1 | 4.9 | 60.8* | -1.5 | STAT3 inh-2=59.2*;NFkB inh 2=4.4;STAT1 inh STAT3c=-1.6
